In article PMC11187553 (RSC Medicinal Chemistry, 2024):
Entries after “also recorded” stand apart in the source; their conditions may differ.

Assays:
SH-SY5Y cells [1] = experiment: Cytotoxic effects in SH-SY5Y cells; format: cell-based, human; conditions: for cytotoxicity (in words): 0.1-100 μM, 24, 48 or 72 h
SH-SY5Y cells [2] = experiment: SH-SY5Y viability after sulforaphane; format: cell-based, human; conditions: data not shown
[3] = system: histones H2/H3 lysine acetylation; experiment: Western blot of lysine acetylation of histones H2/H3 in SH-SY5Y cells; format: cell-based, human; conditions: 5 μM, 6 h
Method in brief: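 SH-SY5Y cells were seeded at 20 × 10^4 cells/cm2 and grown 48 h, then given 5 μM test compound or vehicle for 6 h. Cells were washed in 10 mM sodium butyrate/PBS, nuclei isolated, and histones acid-extracted (0.4 N H2SO4, 4 °C, 1 h) and precipitated in acetone. Samples ran on 15% gels and were blotted to nitrocellulose with anti-acetyl-lysine antibody. Densitometry was normalised to H1.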

SH-SY5Y cells [4] = experiment: SH-SY5Y viability after NAC pre-treatment and compound 6; format: cell-based, human; conditions: NAC 2 mM 1 h, then compound 10 μM 24 h
SH-SY5Y cells [5] = experiment: Analysis of cell cycle in SH-SY5Y cells; format: cell-based, human; conditions: 72 h
Method in brief: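 SH-SY5Y cells were grown in DMEM with 10% FBS and antibiotics at 37 °C in 5% CO2. After 72 h with test compound, cells were collected, fixed in 70% ice-cold ethanol and stained with a propidium iodide cell-cycle reagent for 30 min in the dark at room temperature. Cell-cycle distribution was read by flow cytometry.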

[6] = system: reactive oxygen species (ROS) in SH-SY5Y cells; experiment: ROS determination with DCFDA probe in SH-SY5Y cells; format: cell-based, human; conditions: for protective effect against TBH-induced oxidative stress: 2 μM 24 h pre-treatment, 100 μM tert-butyl hydroperoxide 30 min; for effect on endogenous ROS (oxidative stress) vs control: 2 μM, 24 h, DCFDA
Method in brief: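 SH-SY5Y cells (1 × 10^4/well) were left 24 h to adhere, then given vehicle or 2 μM test compound for 24 h. After washing, cells were loaded with 10 μM DCFDA in DMEM for 30 min. Oxidative stress was then induced with 100 μM tert-butyl hydroperoxide in PBS for 30 min. Fluorescence (485/535 nm) was normalised to Lowry protein; experiments were done in triplicate.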

[7] = system: neural progenitor cells (neurospheres); experiment: Neurospheres differentiation analysis; format: cell-based, Mus musculus; conditions: 2.5 and 5 μM, 7 DIV
Method in brief: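 Neurospheres came from subventricular-zone NPCs of 8-month-old male C57BL/6N mice. Thirty spheres were plated on Matrigel-coated coverslips in complete DMEM F-12 with test compound or DMSO for 7 DIV. Cells were fixed in 4% PFA, permeabilised with Triton, blocked in goat serum, and stained overnight at 4 °C for DCX, GFAP, Olig2 and Nestin. Confocal z-stacks gave marker intensity/DAPI intensity; mean ± SD of 3 fields per condition.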

[8] = system: neural progenitor cells (neurospheres); experiment: Neurospheres proliferation; format: cell-based, Mus musculus; conditions: 7 DIV
Method in brief: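 NPCs from the subventricular zone of 8-month-old male C57BL/6N mice were Accutase-dissociated and plated as single cells (5 × 10^3/well) in suspension. Medium was DMEM-F12 with glutamine, insulin, 20 ng ml−1 EGF, 20 ng ml−1 FGF2, N2 and B27. Test compound (2.5–50 μM) or DMSO was present for 7 DIV. Brightfield live-cell images were taken daily; only aggregates over 400 μm2 were analysed.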

HepG2 cells = experiment: Cytotoxicity in human hepatoma cell line HepG2; format: cell-based; conditions: 24 h incubation at 1-100 μM, MTT
Method in brief: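 HepG2 cells were grown in MEM with 10% FBS, penicillin and streptomycin, then seeded at 1.5 × 10^4 cells/well. After 24 h they received test compound ([…]) in complete medium or vehicle for 24 h. MTT (0.2 mg mL−1 in PBS) was added for 2 h at 37 °C, formazan was dissolved in DMSO, and A570 was read. Results are % live cells versus vehicle, mean ± SD, n = 4.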

HDAC6 = molecular target: T1, HDAC6 (Homo sapiens, UniProt Q9UBN7); experiment: HDAC inhibition in vitro assay; format: biochemical; conditions: from IC50 values of Table 2
T1 sequence (Q9UBN7 1-1215): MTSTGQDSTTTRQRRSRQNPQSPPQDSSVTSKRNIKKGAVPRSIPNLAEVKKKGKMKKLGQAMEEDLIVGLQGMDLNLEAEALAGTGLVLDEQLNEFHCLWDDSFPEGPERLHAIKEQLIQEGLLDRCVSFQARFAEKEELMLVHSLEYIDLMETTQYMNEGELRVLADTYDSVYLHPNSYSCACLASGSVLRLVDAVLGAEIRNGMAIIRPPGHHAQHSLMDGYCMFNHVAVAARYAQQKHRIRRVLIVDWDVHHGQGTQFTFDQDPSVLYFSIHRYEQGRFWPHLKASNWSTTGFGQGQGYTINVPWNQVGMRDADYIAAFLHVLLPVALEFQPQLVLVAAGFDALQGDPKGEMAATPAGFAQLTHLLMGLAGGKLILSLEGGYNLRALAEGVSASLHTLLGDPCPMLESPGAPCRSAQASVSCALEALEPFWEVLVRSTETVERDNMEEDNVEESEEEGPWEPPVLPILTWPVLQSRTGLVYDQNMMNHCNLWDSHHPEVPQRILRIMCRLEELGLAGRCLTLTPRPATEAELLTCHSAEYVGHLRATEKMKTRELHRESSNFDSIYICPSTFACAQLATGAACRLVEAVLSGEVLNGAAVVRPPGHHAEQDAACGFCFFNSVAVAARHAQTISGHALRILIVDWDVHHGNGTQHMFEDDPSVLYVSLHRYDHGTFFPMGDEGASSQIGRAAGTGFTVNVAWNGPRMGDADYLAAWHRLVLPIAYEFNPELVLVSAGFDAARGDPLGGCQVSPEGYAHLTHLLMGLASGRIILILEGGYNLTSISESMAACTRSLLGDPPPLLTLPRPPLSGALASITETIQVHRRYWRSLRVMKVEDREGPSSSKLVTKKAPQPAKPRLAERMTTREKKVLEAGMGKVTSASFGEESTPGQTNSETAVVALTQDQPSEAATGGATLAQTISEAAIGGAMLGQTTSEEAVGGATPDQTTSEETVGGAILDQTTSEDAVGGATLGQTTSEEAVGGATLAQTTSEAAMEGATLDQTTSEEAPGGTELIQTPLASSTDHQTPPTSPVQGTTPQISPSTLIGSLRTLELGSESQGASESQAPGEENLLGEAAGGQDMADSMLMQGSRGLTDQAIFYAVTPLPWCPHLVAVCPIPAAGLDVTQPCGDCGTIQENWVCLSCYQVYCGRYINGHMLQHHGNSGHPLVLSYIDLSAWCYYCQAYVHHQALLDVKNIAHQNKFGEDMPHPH

SH-SY5Y cells [9] = experiment: Protection of SH-SY5Y cells from H2O2 cytotoxicity; format: cell-based, human; conditions: pre-treatment at all concentrations (1-50 μM), 24 h

CC1=C(NCCCCCC(=O)NO)C(=O)c2ccccc2C1=O [Compound 2, N-Hydroxy-6-((3-methyl-1,4-dioxo-1,4-dihydronaphthalen-2-yl)amino)hexanamide]
IC50 (SH-SY5Y cells [1]; Homo sapiens, 24 h, read-out: IC50 (μM) ± SEM 24 h): > 100 µM

Nc1ccccc1NC(=O)c1ccc(CNC2=CC(=O)c3ccccc3C2=O)cc1 [Compound 5, N-(2-Aminophenyl)-4-(((1,4-dioxo-1,4-dihydronaphthalen-2-yl)amino)methyl)benzamide]
cytotoxicity (in words) (SH-SY5Y cells [1]): comparable to that of vorinostat

CC1=C(NCc2ccc(C(=O)Nc3ccccc3N)cc2)C(=O)c2ccccc2C1=O [Compound 6, N-(2-Aminophenyl)-4-(((3-methyl-1,4-dioxo-1,4-dihydronaphthalen-2-yl)amino)methyl)benzamide]
change of toxic activity in cells pretreated with sulforaphane (SH-SY5Y cells [2]; SFN pre-treatment): did not observe any change in the toxic activity | acetylation of histone H2/H3 lysines [3]: massive hyperacetylation | mitigation of cytotoxic effect by NAC pre-treatment (SH-SY5Y cells [4]): not mitigated | cell-cycle block in G0/G1, S or G2/M (cytostatic effect) (SH-SY5Y cells [5]): no cell-cycle block | protective effect against TBH-induced oxidative stress [6]: did not show any protective effect | effect on endogenous ROS (oxidative stress) vs control [6]: significant induction of oxidative stress

O=C(CS)NCCCCNC1=CC(=O)c2ccccc2C1=O [Compound 7, N-(4-((1,4-Dioxo-1,4-dihydronaphthalen-2-yl)amino)butyl)-2-mercaptoacetamide]
cytotoxicity (in words) (SH-SY5Y cells [1]): lowest cytotoxicity

CC1=C(NCCCCNC(=O)CS)C(=O)c2ccccc2C1=O [Compound 8, 2-Mercapto-N-(4-((3-methyl-1,4-dioxo-1,4-dihydronaphthalen-2-yl)amino)butyl)acetamide]
protective activity in H2O2-stressed cells after sulforaphane treatment (SH-SY5Y cells [2]; SFN (NQO1 inducer)): no increase in the protective activity | DCX+ cells (immature neurons marker) vs DMSO control [7]: significantly increased | GFAP expression (astrocytes marker) vs DMSO control [7]: without affecting | Nestin+ cells (NPCs marker) vs DMSO control [7]: decreased | Olig2 expression (OPCs marker) vs DMSO control [7]: without affecting | cytotoxicity (in words) (SH-SY5Y cells [1]): nontoxic up to the concentration of 100 μM; also recorded: lowest cytotoxicity | neurospheres number per well vs DMSO control ([8]; 2.5 and 5 μM): significantly increased | neurospheres size vs DMSO control ([8]; 2.5 and 5 μM): without affecting | toxicity to neurospheres ([8]; higher concentrations 25, 50 μM): toxic | toxicity in HepG2 cells (in words) (HepG2 cells): no significant toxicity up to 10 μM | selectivity between HDAC2 and HDAC6 isoforms (HDAC6): no selectivity | protective effect against TBH-induced oxidative stress [6]: did not show any protective effect | effect on endogenous ROS (oxidative stress) vs control [6]: only a tendency to increase ROS production | rescue of SH-SY5Y cell viability from H2O2 (SH-SY5Y cells [9]): did not rescue
